# Laboratory results as given in article PMC8463264 (Acta Pharmaceutica Sinica. B, 2020).
# Where no end group is shown, it is not given here.
# Legend:
# [1] = system: CXCL12-induced intracellular Ca^2+ mobilization in BCR-ABL expressing murine pro/pre B cells; assay: CXCL12-induced Ca2+ mobilization assay; format: cell-based, mouse
# [2] = cited from earlier work
# [3] = system: immune cell infiltration into BAL of BALB/c mice; assay: Mouse model of allergic airway hypereosinophilia; format: in vivo; conditions: for effect on influx of macrophages into BAL: OVA-challenged mice
# [4] = system: MC903-induced skin inflammation of ears of BALB/c mice; assay: Mouse model of atopic dermatitis; format: in vivo
# CXCR4-tropic HIV-1 = assay: X4-HIV-1 inhibition assay in TZM-bl reporter cells; format: cell-based; conditions: for fold increase of antiviral (anti-HIV-1) activity over WSC02: ratio of IC50 values vs WSC02
# [5] = system: SupT1 migration towards a CXCL12 gradient; assay: Transwell cell migration assay; format: cell-based
# Procedure, shortened: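 SupT1 cells (0.75 × 10^5) in RPMI with 0.1% BSA go into the upper chamber of a 5 μm polycarbonate transwell, with or without compound, and settle ~15 min. The lower chamber holds buffer with or without 100 ng/mL CXCL12 plus compound. After 4 h of migration at 37 °C (5% CO2), lower-chamber cells are counted by CellTiter-Glo and normalized to CXCL12-only. Mean ± SEM, n = 3; fold values compare IC50s.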
# zebrafish embryos = assay: Toxicity in zebrafish embryos; format: in vivo
# Procedure, shortened: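 Wild-type embryos dechorionated at 24 hpf with 1 mg/mL pronase in E3, then exposed 24 h in E3 containing peptide. Two independent assays per concentration, each on 10 × 3 embryos. Controls: PBS solvent diluted in E3 matching the highest-dose amount, and pleurocidin peptide NRC-03. Scored at 48 hpf by stereomicroscope: lysis/necrosis, delay/malformations, heart edema/reduced or absent circulation.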
# CXCR4 = CXCR4 (Homo sapiens, UniProt P61073); assay: CXCR4 12G5 antibody competition assay on SupT1 cells; format: binding
# mice = assay: Observation of visible or behavioral adverse effects in mice; format: in vivo, mouse; conditions: administered topically onto the ears or intranasally into lungs of mice
# [6] = 12.6 μmol/kg intranasal, 2 h before each OVA challenge, BAL on day 8, mean ± SEM
# [7] = 315 nmol/ear topically daily, day 11, mean ± SEM
# [8] = 16 μmol/kg intranasal, 2 h before each OVA challenge, BAL on day 8, mean ± SEM
# [9] = 2.5 nmol/ear every two days, day 11 (disease inducer)
# [10] = 20 nmol/ear topically daily, day 11, mean ± SEM
# Chain of CXCR4 (P61073 whole entry): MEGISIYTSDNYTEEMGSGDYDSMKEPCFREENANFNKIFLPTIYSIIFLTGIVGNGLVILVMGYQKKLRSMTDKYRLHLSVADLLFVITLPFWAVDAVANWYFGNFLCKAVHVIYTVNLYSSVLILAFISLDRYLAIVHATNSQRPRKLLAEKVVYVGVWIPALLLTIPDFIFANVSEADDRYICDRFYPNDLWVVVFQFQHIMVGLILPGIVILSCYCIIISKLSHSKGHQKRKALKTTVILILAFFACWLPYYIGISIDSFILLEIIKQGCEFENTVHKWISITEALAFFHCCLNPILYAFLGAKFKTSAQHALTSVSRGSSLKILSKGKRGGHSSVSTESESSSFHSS
compound,measurement,setting,value
"c1cc(CN2CCCNCCNCCCNCC2)ccc1CN1CCCNCCNCCCNCC1 [AMD3100, Plerixafor]",effect on CXCL12-induced Ca2+ mobilization,[1]; 1 μmol/L compound,reduced Ca^2+ mobilization
same,effect on CXCL12-induced Ca2+ mobilization,[1]; 10 μmol/L compound,completely abrogated
same,stability towards plasma proteases,[2],resistant to plasma proteases
same,inhibition of recruitment of B cells into BAL,[3]; [6],47 ± 17%
same,inhibition of recruitment of T cells into BAL,[3]; [6],47 ± 15%
same,inhibition of recruitment of eosinophils into BAL,[3]; [6],56 ± 13%
same,inhibition of recruitment of neutrophils into BAL,[3]; [6],57 ± 14%
same,inhibition of recruitment of total cells into BAL,[3]; [6],41 ± 13%
same,inhibition of MC903 induced ear thickness,[4]; [7],25 ± 7%
same,inhibition of disease score,[4]; [7],18 ± 6%
same,IC50,"CXCR4-tropic HIV-1; Human immunodeficiency virus 1, TZM-bl, read-out: IC50±SEM X4-HIV-1",12 ± 2 nM
CC[C@H](C)[C@H](N)C(=O)N[C@@H](CC(C)C)C(=O)N[C@@H](CCCNC(=N)N)C(=O)N[C@@H](Cc1c[nH]c2ccccc12)C(=O)N[C@@H](CO)C(=O)N[C@@H](CCCNC(=N)N)C(=O)N[C@@H](CCCCN)C(=O)N[C@@H](CC(C)C)C(=O)N1CCC[C@H]1C(=O)N[C@@H](CS)C(=O)N[C@H](C(=O)N[C@@H](CO)C(=O)O)C(C)C [JM#21],fold more efficient than WSC02 in blocking migration,[5]; vs WSC02,33 fold
same,fold more efficient than EPI-X4 in blocking migration,[5]; vs wild type peptide EPI-X4,more than 1400 fold
same,"toxicity in zebrafish embryos (acute, developmental, cardiotoxicity)","zebrafish embryos; exposure 24 h from 24 hpf, 3, 30 and 300 μmol/L, 60 embryos per group",not toxic
same,inhibition of recruitment of B cells into BAL,[3]; [8],71 ± 5%
same,inhibition of recruitment of T cells into BAL,[3]; [8],73 ± 13%
same,inhibition of recruitment of eosinophils into BAL,[3]; [8],80 ± 1%
same,inhibition of recruitment of neutrophils into BAL,[3]; [8],42 ± 15%
same,effect on influx of macrophages into BAL,[3]; 16 μmol/kg intranasal,not macrophages
same,inhibition of MC903-induced ear thickening,"[4]; 400 nmol/ear topically daily, day 11, mean ± SEM",88 ± 4%
same,IC50,CXCR4,220 ± 20 nM
same,fold more active than AMD3100 in 12G5 competition,CXCR4; vs AMD3100,about 3 fold
same,fold more active than WSC02 in 12G5 competition,CXCR4; vs WSC02,~2 fold
same,visible or behavioral adverse effects,mice,did not observe visible or behavioral adverse effects
"C=C1/C(=C\C=C2/CCC[C@]3(C)[C@@H]([C@H](C)/C=C/[C@@H](O)C4CC4)CC[C@@H]23)C[C@@H](O)C[C@@H]1O [MC903, calcipotriol hydrate]","disease score (0-12, Table 3)",[4]; [9],9.4 ± 0.1
same,increase of the ear thickness as compared to control,[4]; [9],3.1 ± 0.1 fold
C[C@@H]1C[C@H]2[C@@H]3CCC4=CC(=O)C=C[C@]4(C)[C@@]3(F)[C@@H](O)C[C@]2(C)[C@@]1(O)C(=O)CO [dexamethasone],inhibition of MC903-induced ear thickening,[4]; [10],96 ± 2%
same,inhibition of disease score,[4]; [10],97 ± 2%
GRRKRKWLRRIGKGVKIIGGAALDHL-NH2 [NRC-03],toxicity in zebrafish embryos (positive control),"zebrafish embryos; 6 μmol/L, exposure 24 h",acutely toxic
H-ILRWSKKVPCVS [JM#1],fold increase of antiviral (anti-HIV-1) activity over WSC02,CXCR4-tropic HIV-1,9 fold
H-IVRWSKKFPCVS [JM#7],fold increase of antiviral (anti-HIV-1) activity over WSC02,CXCR4-tropic HIV-1,about 2 fold
H-IVRWSKKVPCVS [WSC02],visible or behavioral adverse effects,mice,did not observe visible or behavioral adverse effects
H-LVRYTKKVPQVSTPTL [EPI-X4],effect on CXCL12-induced Ca2+ mobilization,[1]; at the tested concentrations,almost inactive
same,inhibition of recruitment of B cells into BAL,[3]; [8],54 ± 9%
same,inhibition of recruitment of T cells into BAL,[3]; [8],61 ± 8%
same,inhibition of recruitment of eosinophils into BAL,[3]; [8],76 ± 7%
same,inhibition of recruitment of neutrophils into BAL,[3]; [8],63 ± 7%
same,effect on influx of macrophages into BAL,[3]; 16 μmol/kg intranasal,not macrophages
same,IC50,CXCR4,3240 ± 620 nM
same,visible or behavioral adverse effects,mice,did not observe visible or behavioral adverse effects
